Active and inactive are the calls of the source. The rule behind the calls is not given here.
Legend:
dengue virus type 2 [1] = experiment: Antiviral activity against DENV2 16681 infected in human Huh-7 cells at 20 uM after 3 days by luciferase reporter gene assay; type: functional; conditions: Dengue virus, 16681, Huh-7, 72 h
[2] = Cytotoxicity against human HuH7 cells assessed as cell viability at 20 uM after 3 days by XTT assay; type: cell-based, Huh-7; conditions: read-out: Activity
[3] = Cytotoxicity against human HuH7 cells assessed as cell viability at 100 uM after 3 days by XTT assay; type: cell-based, Huh-7; conditions: read-out: Activity
dengue virus type 2 [4] = experiment: Antiviral activity against DENV2 16681 infected in human Huh-7 cells at 5 uM after 3 days by luciferase reporter gene assay; type: functional; conditions: Dengue virus, 16681, Huh-7, 72 h
MDA-MB-231 [5] = experiment: Growth inhibition of human MDA-MB-231 cells; type: functional
[6] = Growth inhibition of human Hep3B cells; type: functional, Hep 3B2
A549 = experiment: Antiproliferative activity against human A549 cells after 3 days by XTT assay; type: functional, cell-based; conditions: A549, 72 h
MCF7 = experiment: Antiproliferative activity against human MCF7 cells after 3 days by XTT assay; type: functional, cell-based; conditions: MCF7, 72 h
[7] = Antiproliferative activity against human H1299 cells after 3 days by XTT assay; type: functional, cell-based; conditions: NCI-H1299, 72 h
[8] = Antiproliferative activity against human HuH7 cells after 3 days by XTT assay; type: functional, cell-based; conditions: Huh-7, 72 h
MDA-MB-231 [9] = experiment: Antiproliferative activity against human MDA-MB-231 cells after 3 days by XTT assay; type: functional, cell-based; conditions: MDA-MB-231, 72 h
[10] = Selectivity index, ratio of CC50 for human HuH7 cells to IC50 for DENV2 16681; type: functional, Huh-7
dengue virus type 2 [11] = experiment: Antiviral activity against DENV2 16681 infected in human Huh-7 cells assessed as reduction of viral NS5 mRNA expression at 5 to 20 uM after 3 days by RT-PCR analysis; type: functional, organism-based
Outline: (§1)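 Huh-7-DV-Fluc cells treated 3 days with compound at 5 and 20 µM (dose series 5–40 µM), 0.1% DMSO mock; total RNA extracted, DENV2 RNA quantified by RT-qPCR normalized to cellular GAPDH mRNA; mean ± SD of triplicate experiments.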

[12] = Cytotoxicity against human HuH7 cells assessed as cell viability after 3 days by XTT assay; type: cell-based, Huh-7
dengue virus type 2 [13] = experiment: Antiviral activity against DENV2 16681 infected in human Huh-7 cells after 3 days by luciferase reporter gene assay; type: functional, organism-based; conditions: Dengue virus, 16681, Huh-7, 72 h
dengue virus type 2 [14] = experiment: Antiviral activity against DENV2 16681 infected in human Huh-7 cells assessed as reduction of viral NS2B protein expression at 5 to 20 uM after 3 days by Western blot analysis; type: functional, organism-based
Outline: (§2)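 Huh-7-DV-Fluc cells exposed 3 days to compound at 5 and 20 µM, or 5–40 µM for dose series, 0.1% DMSO mock; lysates immunoblotted with rabbit polyclonal anti-NS2B (1:3000), GAPDH (1:10000) as loading control.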

dengue virus type 2 [15] = experiment: Antiviral activity against DENV2 16681 infected in human Huh-7 cells assessed as reduction of viral NS2B protein expression after 3 days by Western blot analysis; type: functional, organism-based; outline: as §2
dengue virus type 2 [16] = experiment: Antiviral activity against DENV2 16681 infected in human Huh-7 cells assessed as reduction of viral NS5 mRNA expression after 3 days by RT-PCR analysis; type: functional, organism-based; outline: as §1
West Nile virus = experiment: Antiviral activity against West Nile virus by cell based assay; type: functional, organism-based
dengue virus type 2 [17] = experiment: Antiviral activity against DENV2 by cell based assay; type: functional, organism-based

| SMILES | inhibition at 20 µM (dengue virus type 2 [1]) [%] | viability at 72 h, 20 µM [2] [%] | viability at 72 h, 100 µM [3] [%] | inhibition at 5 µM (dengue virus type 2 [4]) [%] | IC50 [8] [µM] | IC50 (MDA-MB-231 [9]) [µM] | further results |
| --- | --- | --- | --- | --- | --- | --- | --- |
| OC(c1ccccc1)c1nc2ccc(F)cc2cc1-c1ccc(F)cc1 (stereo not given) | 23.1 | 129 | 92.3 | 22.2 |  |  |  |
| Fc1ccc2nc(-c3ccc(OCCN4CCCCC4)cc3)c(-c3ccc(OCCN4CCCCC4)cc3)cc2c1 |  |  |  |  |  |  | GI50 (MDA-MB-231 [5]): 0.72 µM; GI50 [6]: 0.71 µM |
| CN(C)CCCOc1ccc(-c2cc3ccccc3nc2C(=O)c2ccc(O)cc2)cc1 |  | 80.4 | 16.8 |  | > 10 | > 10 | IC50 (A549): > 10 µM; IC50 (MCF7): > 10 µM; IC50 [7]: > 10 µM |
| CC[C@@]1(O)C(=O)OCc2c1cc1n(c2=O)Cc2cc3c(CN(C)C)c(O)ccc3nc2-1 [TOPOTECAN] |  |  |  |  | 8.61 | < 0.1 |  |
| COc1ccc(-c2cc3ccccc3nc2C(O)c2ccc(OC)cc2)cc1 (stereo not given) | 58.5 | 71.1 | 31.9 | 33.5 |  |  | Ratio CC50/IC50 [10]: 3.47; Activity (dengue virus type 2 [11]): Active; CC50 at 72 h [12]: 63.1 µM; IC50 (dengue virus type 2 [13]): 18.2 µM; Activity (dengue virus type 2 [14]): Active |
| O=C(c1ccc(O)cc1)c1nc2ccccc2cc1-c1ccc(O)cc1 | 62.1 | 90.3 | 65.1 | 38.7 |  |  | Ratio CC50/IC50 [10]: >7.6; Activity (dengue virus type 2 [15]): Dose-dependent effect; Activity (dengue virus type 2 [11]): Active; Activity (dengue virus type 2 [16]): Dose-dependent effect; CC50 at 72 h [12]: > 100 µM; IC50 (dengue virus type 2 [13]): 13.2 µM; Activity (dengue virus type 2 [14]): Active |
| COc1ccc(-c2cc3cc(OC)ccc3nc2C(=O)c2ccccc2)cc1 | 53.1 | 87.6 | 84.3 | 36.2 |  |  | Ratio CC50/IC50 [10]: >5.76; CC50 at 72 h [12]: > 100 µM; IC50 (dengue virus type 2 [13]): 17.4 µM |
| COc1ccc(-c2cc3ccccc3nc2C(O)c2cc(OC)c(OC)c(OC)c2)cc1 (stereo not given) | 38.2 | 93.6 | 62.5 | 22.3 |  |  |  |
| COc1ccc(-c2cc3cc(F)ccc3nc2C(=O)c2ccccc2)cc1 | 5.11 | 96 | 89.7 | 7.24 |  |  |  |
| COc1ccc(-c2cc3cc(OC)ccc3nc2C(O)c2ccccc2)cc1 (stereo not given) | 61.2 | 87.7 | 26 | 38 |  |  | Ratio CC50/IC50 [10]: 4.87; Activity (dengue virus type 2 [11]): Active; CC50 at 72 h [12]: 68.9 µM; IC50 (dengue virus type 2 [13]): 14.1 µM; Activity (dengue virus type 2 [14]): Active |
| O=C(c1ccccc1)c1nc2ccccc2cc1-c1ccc(F)cc1 | 14.1 | 74.8 | 45.9 | 20.1 |  |  |  |
| O=C(c1ccc(OCCN2CCCCC2)cc1)c1nc2ccccc2cc1-c1ccc(OCCN2CCCCC2)cc1 |  | 18.4 | 15.8 |  | 6.59 | 7.99 | IC50 (A549): 6.53 µM; IC50 (MCF7): 4.66 µM; IC50 [7]: 6.18 µM |
| COc1ccc(-c2cc3ccccc3nc2C(O)c2ccccc2)cc1 (stereo not given) | 65.1 | 96.6 | 68.1 | 45.3 |  |  | Ratio CC50/IC50 [10]: >7.96; Activity (dengue virus type 2 [15]): Dose-dependent effect; Activity (dengue virus type 2 [11]): Active; Activity (dengue virus type 2 [16]): Dose-dependent effect; CC50 at 72 h [12]: > 100 µM; IC50 (dengue virus type 2 [13]): 12.6 µM; Activity (dengue virus type 2 [14]): Active |
| O=C(c1ccc(O)cc1)c1nc2ccccc2cc1-c1ccc(OCCN2CCCC2)cc1 |  | 91 | 18.1 |  | > 10 | > 10 | IC50 (A549): > 10 µM; IC50 (MCF7): > 10 µM; IC50 [7]: > 10 µM |
| O=C(c1ccc(OCCN2CCCC2)cc1)c1nc2ccccc2cc1-c1ccc(OCCN2CCCC2)cc1 |  | 15.5 | 16.6 |  | 8.68 | 8.42 | IC50 (A549): 7.38 µM; IC50 (MCF7): 4.59 µM; IC50 [7]: 5.68 µM |
| COc1ccc(-c2cc3ccccc3nc2C(=O)c2ccccc2)cc1 | 6.93 | 93.1 | 87.8 | 3.12 |  |  |  |
| O=C(c1ccccc1)c1nc2ccc(F)cc2cc1-c1ccc(F)cc1 | 9.13 | 96.3 | 75.1 | 32.1 |  |  |  |
| CN(C)CCCOc1ccc(C(=O)c2nc3ccccc3cc2-c2ccc(OCCCN(C)C)cc2)cc1 |  | 17.6 | 19.2 |  | 6.44 | 7.14 | IC50 (A549): 6.35 µM; IC50 (MCF7): 4.47 µM; IC50 [7]: 4.98 µM |
| NC(=O)c1ncn([C@@H]2O[C@H](CO)[C@@H](O)[C@H]2O)n1 [RIBAVIRIN] | 67.5 | 71.4 | 26.8 | 32 |  |  | Ratio CC50/IC50 [10]: 4.47; CC50 at 72 h [12]: 56.3 µM; IC50 (dengue virus type 2 [13]): 12.6 µM |
| COc1ccc(C(=O)c2nc3ccccc3cc2-c2ccc(OC)cc2)cc1 | 14.1 | 96.1 | 68.2 | 10.1 |  |  |  |
| OC(c1ccccc1)c1nc2ccccc2cc1-c1ccc(F)cc1 (stereo not given) | 10.2 | 109 | 90.9 | 13.1 |  |  |  |
| COc1ccc(-c2cc3cc(F)ccc3nc2C(O)c2ccccc2)cc1 (stereo not given) | 19.1 | 87.4 | 30.7 | 16.1 |  |  |  |
| O=C(c1ccc(O)cc1)c1nc2ccccc2cc1-c1ccc(OCCN2CCCCC2)cc1 |  | 77.5 | 19.5 |  | > 10 | > 10 | IC50 (A549): > 10 µM; IC50 (MCF7): > 10 µM; IC50 [7]: > 10 µM |
| CCOc1ccc2nc(C)cc(Nc3ccc(OCc4ccccc4Cl)cc3)c2c1 |  |  |  |  |  |  | IC50 (West Nile virus): 1.9 µM; IC50 (dengue virus type 2 [17]): 5 µM |
| COc1ccc(-c2cc3ccccc3nc2C(=O)c2cc(OC)c(OC)c(OC)c2)cc1 |  | 74.1 | 35.1 |  | > 10 | > 10 | IC50 (A549): > 10 µM; IC50 (MCF7): > 10 µM; IC50 [7]: > 10 µM |

— ChEMBL document CHEMBL3232713, “Synthesis, antiproliferative and anti-dengue virus evaluations of 2-aroyl-3-arylquinoline derivatives” (Eur J Med Chem, 2014)
